In series [1] the test system is Liver microsome. Kind of series: Drug metabolism in human liver microsomes assessed as N-glucuronide-triclocarban formation incubated for 5 mins prior to UDPGA addition measured after 5 to 30 mins by LC-UV analysis. It counts as ADME. The method, boiled down:
(§1)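 Pooled human kidney or liver microsomes (liver: 25 mixed-gender donors), 5 µg protein, in 200 µL 100 mM potassium phosphate pH 7.4. Alamethicin pre-treated on ice 15 min. Final 10 µM TCC (2% DMSO), with 10 mM MgCl2 and 10 mM saccharolactone, preincubated 5 min at 37 °C. Started with UDPGA (20 mM stock). Sampled at 5, 10, 15 and 30 min into ACN containing 1 µM DCC internal standard.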

Series [2] has as its target T1, UDP-glucuronosyltransferase 1A9 (Homo sapiens, UniProt O60656).
T1 sequence (O60656 whole entry): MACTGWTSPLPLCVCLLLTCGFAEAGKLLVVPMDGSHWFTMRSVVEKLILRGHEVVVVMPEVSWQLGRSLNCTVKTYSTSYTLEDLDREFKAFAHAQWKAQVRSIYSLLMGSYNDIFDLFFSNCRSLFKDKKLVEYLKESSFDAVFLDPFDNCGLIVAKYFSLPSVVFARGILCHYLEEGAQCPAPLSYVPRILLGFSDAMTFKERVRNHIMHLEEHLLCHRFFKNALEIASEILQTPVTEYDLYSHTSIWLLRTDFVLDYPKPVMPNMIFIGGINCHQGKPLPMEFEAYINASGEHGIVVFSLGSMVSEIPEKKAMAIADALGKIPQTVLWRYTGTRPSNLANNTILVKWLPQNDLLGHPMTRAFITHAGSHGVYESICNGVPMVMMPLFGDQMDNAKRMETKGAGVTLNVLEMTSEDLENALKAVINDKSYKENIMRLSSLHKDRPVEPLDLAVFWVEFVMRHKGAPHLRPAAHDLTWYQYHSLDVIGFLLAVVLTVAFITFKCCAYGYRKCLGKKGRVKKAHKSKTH
Nature of the series: Drug metabolism assessed as human UGT1A9-mediated N'-glucuronide-triclocarban formation expressed in baculovirus infected insect sf9 cells incubated for 5 mins prior to UDPGA addition measured after 5 to 30 mins by LC-UV analysis. In kind it is ADME. The method, boiled down: (§2)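 Microsomes or UGT Supersomes (5 µg protein) were held 15 min on ice with alamethicin in 100 mM potassium phosphate pH 7.4. TCC was added at 10 µM (2% DMSO) with 10 mM MgCl2 and 10 mM saccharolactone, pre-warmed 5 min at 37 °C, then started with UDPGA. Samples at 5, 10, 15 and 30 min were quenched in ACN. Product was read by LC-UV at 265 nm; rate came from regression over time, three incubations.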

Series [3] deals with T1, UDP-glucuronosyltransferase 1A9. Kind of series: Drug metabolism assessed as human UGT1A9-mediated N-glucuronide-triclocarban formation expressed in baculovirus infected insect sf9 cells incubated for 5 mins prior to UDPGA addition measured after 5 to 30 mins by LC-UV analysis. It counts as ADME. The method in brief:
as §2

Series [4] can be described thus: Drug excretion in Swiss webster mouse urine assessed as 3'-O-glucuronide-triclocarban formation at 5 mg/kg, po by LC-MS analysis. It counts as ADME, organism-based. To be noted: in vivo. Details: dose 5 mg/kg, route oral. The method in brief: (§3)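 Mice were housed two per metabolic cage, with blank urine collected over the 24 h before dosing. TCC was given by oral gavage as a 1 mg/mL solution in 20/80 DMSO/PEG400 (v/v) at 5 mg/kg. Urine was collected at 0-24 h and 24-48 h and analysed by online LC-MS. Values are the mean of two independent experiments.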

The target in series [5] is T2, UDP-glucuronosyltransferase 1A4 (Homo sapiens, UniProt P22310).
T2 sequence (P22310 whole entry): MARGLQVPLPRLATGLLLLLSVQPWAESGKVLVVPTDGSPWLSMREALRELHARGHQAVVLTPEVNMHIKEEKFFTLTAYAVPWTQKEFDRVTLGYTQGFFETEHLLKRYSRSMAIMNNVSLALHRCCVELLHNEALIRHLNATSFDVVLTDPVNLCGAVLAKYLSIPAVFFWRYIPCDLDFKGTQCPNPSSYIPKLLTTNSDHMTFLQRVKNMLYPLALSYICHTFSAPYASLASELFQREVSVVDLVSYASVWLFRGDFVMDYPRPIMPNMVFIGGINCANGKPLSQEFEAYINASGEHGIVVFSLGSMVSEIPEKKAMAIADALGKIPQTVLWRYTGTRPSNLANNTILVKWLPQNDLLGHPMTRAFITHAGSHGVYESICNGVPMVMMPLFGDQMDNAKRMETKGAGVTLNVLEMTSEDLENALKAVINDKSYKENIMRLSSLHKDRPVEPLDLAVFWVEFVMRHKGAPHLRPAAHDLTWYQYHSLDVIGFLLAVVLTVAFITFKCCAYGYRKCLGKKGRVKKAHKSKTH
Nature of the series: Drug metabolism assessed as human UGT1A4-mediated N-glucuronide-triclocarban formation expressed in baculovirus infected insect sf9 cells incubated for 5 mins prior to UDPGA addition measured after 5 to 30 mins by LC-UV analysis. It counts as ADME. The method, boiled down: as §2

A short description of series [6]: Drug excretion in Swiss webster mouse urine assessed as N-glucuronide-triclocarban formation at 5 mg/kg, po by LC-MS analysis. Further details: dose 5 mg/kg, route oral. In kind it is ADME, organism-based. To be noted: in vivo. The method in brief: as §3
Series [7] concerns Liver microsome. Nature of the series: Drug metabolism in human liver microsomes assessed as N'-glucuronide-triclocarban formation incubated for 5 mins prior to UDPGA addition measured after 30 mins by LC-UV-ESI-MS/MS analysis. It counts as ADME. To be noted: 0.5 h. The method, boiled down:
as §1

Series [8] concerns Liver microsome. Kind of series: Intrinsic clearance in Sprague-Dawley rat liver microsomes after 30 mins by LC-ESI-MS analysis. It counts as ADME. To be noted: 0.5 h. The method, boiled down: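 2'-OH-TCC at 0.2, 0.5, 1, 2, 3, 5, 10 and 50 µM incubated with liver microsomes (alamethicin, MgCl2, saccharolactone, UDPGA; 37 °C), sampled at 5, 10, 15 and 30 min. Samples ≥5 µM diluted 1:9 in ACN; LC-ESI-MS. KM and vmax fitted from rate vs concentration; intrinsic clearance derived from these; mean and SD of three.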

Molecules are shown by their SMILES.

This passage reports Drug metabolism, Drug excretion and CLH results from ChEMBL document CHEMBL3525967, “In vitro glucuronidation of the antibacterial triclocarban and its oxidative metabolites” (Drug Metab Dispos, 2012).

As for `O=C(Nc1ccc(Cl)cc1)Nc1ccc(Cl)c(Cl)c1` [TRICLOCARBAN], the Drug metabolism result is on record as “metabolite_not_detected” in the series on Liver microsome [1]; “metabolite_not_detected” in series [2]; “metabolite_not_detected” in series [3]; “metabolite_not_detected” in series [5]; “metabolite_detected” in the series with Liver microsome [7]. The Drug excretion result in series [4] and in series [6] was “metabolite_detected” in each case.
In the series on Liver microsome [8], `O=C(Nc1ccc(Cl)c(Cl)c1)Nc1ccc(Cl)cc1O` registered a CLH of 2860 µL/min/mg.
